Compounds with a hit are over-represented: about 1.4% of the library has one in this group of screens.
cardiac RTF act – cardiac RTF calcium sensitivity activators, primary screen, biochemical, IANBD-TnC fluorescence, EC20 calcium | Troponin I, cardiac muscle (Homo sapiens) + Troponin T, cardiac muscle (Homo sapiens) + … | IANBD-labeled TnC RTF fluorescence at EC20 calcium; 0% EC20 calcium, 100% full calcium | activation, % at 7.2 µM | hit rate 0.24% among 340,000 | AID 493008, 2010;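 active means activation above the mean over all tested compounds plus 3 SD, cut at about 30% in these data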;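 further: rise in fluorescence read as greater calcium sensitivity of cardiac thin filaments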
DDE Tn7 FP inh – inhibitors of Tn7 peptide binding to fibrin DD(E), primary screen, biochemical, fluorescence polarization, human fibrin, Tn7 probe; hit rate 0.13% among 370,000; inhibition, % at 8.3 µM; FP displacement of FITC-Tn7 peptide from fibrin DD(E); 0% = median of compound wells per plate; Fibrinogen beta chain (Homo sapiens), P02675; AID 720508, 2013;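 active means inhibition above the mean of compounds falling within the control limits plus 3 SD of them, cut at about 14% in these data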;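 further: 0% = plate median of compound wells and 100% = 10 µM Aha-Tn7 peptide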
Target sequence (P02675 whole entry, looked up): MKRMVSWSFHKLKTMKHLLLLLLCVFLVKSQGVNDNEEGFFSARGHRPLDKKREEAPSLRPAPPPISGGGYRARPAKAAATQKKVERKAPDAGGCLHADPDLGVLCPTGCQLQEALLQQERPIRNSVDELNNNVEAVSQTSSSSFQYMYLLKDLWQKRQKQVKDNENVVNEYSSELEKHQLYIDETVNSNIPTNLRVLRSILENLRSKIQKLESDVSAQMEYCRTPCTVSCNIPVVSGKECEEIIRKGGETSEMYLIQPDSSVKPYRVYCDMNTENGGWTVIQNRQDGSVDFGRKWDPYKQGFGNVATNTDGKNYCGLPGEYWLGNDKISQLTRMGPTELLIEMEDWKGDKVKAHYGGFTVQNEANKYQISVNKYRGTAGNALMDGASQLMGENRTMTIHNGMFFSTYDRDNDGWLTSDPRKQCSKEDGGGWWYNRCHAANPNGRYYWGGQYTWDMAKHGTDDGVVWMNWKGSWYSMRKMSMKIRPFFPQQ
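Test system – human fibrin DD(E) · Times – 10 min preincubation, 3 h with tracer, room temperature · Detection – fluorescence polarization of the labelled Tn7 tracer · Measure – percent inhibition normalized to high-control wells · Benchmarks – high control wells with 10 µM unlabelled Aha-Tn7 peptide (full inhibition) · Repeats – singlicate testing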
Cardiac RTF inh – cardiac RTF calcium sensitivity inhibitors, primary screen, biochemical, IANBD-TnC fluorescence, EC70 calcium. hit rate 0.12% among 340,000. IANBD-labeled cardiac RTF, Ca2+ fluorescence. inhibition, % at 7.15 µM. Troponin I, cardiac muscle (Homo sapiens) + Troponin T, cardiac muscle (Homo sapiens) + …. AID 493244, 2011;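 active means inhibition above the mean inhibition of all tested compounds plus 3 SD, cut at about 17% in these data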;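 further: assay run at fixed EC70 calcium of 1.6 mM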
Tn6 DDE FP – inhibitors of Tn6 peptide binding to fibrin DD(E), primary screen, biochemical, fluorescence polarization, human fibrin, Tn6 probe; Fibrinogen beta chain (Homo sapiens), P02675; Fibrin DD(E) TRITC-Tn6 fluorescence polarization displacement; inhibition, % at 8.3 µM; hit rate 0.21% among 370,000;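 active means inhibition above a per-campaign cutoff: mean of compounds within control limits plus 3 SD, cut at about 15% in these data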;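 further: 0% = median of all compound wells on the plate and 100% = blocking peptide control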
CRFR2-BP ag – agonists of CRF-BP/CRF-R2 complex, primary screen, cell-based, HEK293, calcium dye fluorescence, uHTS; hit rate 0.46% among 350,000; CRF-binding protein / CRF receptor 2 complex (human); activation, % at 13.2 µM; calcium dye fluorescence (FLIPR); percent of saturating CRF peptide response;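 active means activation of at least 50%, plus an integration ratio under a set limit after plate pattern correction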;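 further: plate controls were neutral control wells without compound for no effect and CRF at EC100 for full effect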
CRFBP-R2 block – antagonists of CRF-BP/CRF-R2 complex, primary screen, cell-based, HEK293, calcium dye fluorescence, uHTS. hit rate 0.59% among 350,000. inhibition, % at 11.8 µM. CRF-induced calcium fluorescence. AID 588475, 2011;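 active means inhibition of the ligand-induced calcium signal above about 50% at the single tested concentration, limit read from the data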
* hit, by the source's call.

CCC1=NN(C(=O)c2ccc(Cl)cc2)C(O)(c2ccc(C)cc2)C1 (stereo not given) was read as cardiac RTF act -6, DDE Tn7 FP inh 9, Cardiac RTF inh 4, Tn6 DDE FP 5, CRFR2-BP ag 0 and CRFBP-R2 block 10.
`Cc1cccc(C(=O)N2c3ccccc3C(=O)OC2c2ccc3c(c2)OCO3)c1` (stereo not given) gave cardiac RTF act 3, DDE Tn7 FP inh 0, Cardiac RTF inh -6, Tn6 DDE FP -10, CRFR2-BP ag 2 and CRFBP-R2 block 75*.
Screening CCNc1nc(NCC)n2c(SCc3ccc(F)cc3)nnc2n1 returned cardiac RTF act 7, DDE Tn7 FP inh 3, Cardiac RTF inh -13, Tn6 DDE FP 11, CRFR2-BP ag 0 and CRFBP-R2 block 51*.
For Cc1ccc(Oc2ccc(C(=O)NCc3ccncc3)cc2)cc1 the results were cardiac RTF act -3, DDE Tn7 FP inh -9, Cardiac RTF inh -16, Tn6 DDE FP -6, CRFR2-BP ag 2 and CRFBP-R2 block 79*.
N#C/C(=C\c1ccc(O)c([N+](=O)[O-])c1)c1nc2ccccc2s1 was read as cardiac RTF act -9, DDE Tn7 FP inh 3, Cardiac RTF inh 14, Tn6 DDE FP 1, CRFR2-BP ag 11 and CRFBP-R2 block 49.
`Cc1ccc(S(=O)(=O)ON2C(=O)c3ccccc3C2=O)c(C)c1` gave cardiac RTF act 1, DDE Tn7 FP inh -2, Cardiac RTF inh -5, Tn6 DDE FP 4, CRFR2-BP ag 2 and CRFBP-R2 block 63*.
For O=C(NC1CCCC1)c1sc(=S)n2c1[nH]c(=O)c1ccccc12 the results were cardiac RTF act 0, DDE Tn7 FP inh 3, Cardiac RTF inh 5, Tn6 DDE FP -7, CRFR2-BP ag 87* and CRFBP-R2 block 30.
O=C1/C(=C/c2cccs2)CCC/C1=C\c1cccs1 was read as cardiac RTF act 2, DDE Tn7 FP inh -2, Cardiac RTF inh -22, Tn6 DDE FP 1, CRFR2-BP ag 8 and CRFBP-R2 block -16.
Screening O=C(NNC(=S)NC(=O)c1ccccc1Cl)c1cccc([N+](=O)[O-])c1 returned cardiac RTF act -1, DDE Tn7 FP inh 5, Cardiac RTF inh 2, Tn6 DDE FP -6, CRFR2-BP ag 65* and CRFBP-R2 block 36.
Screening COc1ccc(/C=C2\SC(=O)N(CCC(=O)N3CCN(C)CC3)C2=O)cc1 returned cardiac RTF act 54*, DDE Tn7 FP inh 0, Cardiac RTF inh -3, Tn6 DDE FP 4, CRFR2-BP ag 0 and CRFBP-R2 block -14.
COc1cc(/C=C/c2sc3ccccc3[n+]2CCCS(=O)(=O)[O-])ccc1O was read as cardiac RTF act 68*, DDE Tn7 FP inh -20, Cardiac RTF inh -85, Tn6 DDE FP -26, CRFR2-BP ag 19 and CRFBP-R2 block -14.
Screening CC(C)[C@H](NC(=O)C1CCCC1)C(=O)N1CCC[C@H]1C(=O)NCc1ccccc1 returned DDE Tn7 FP inh -11 and Tn6 DDE FP -6.
C=CCNC(=S)NNC(=O)c1ccc(OCCC)cc1 was read as cardiac RTF act 10, DDE Tn7 FP inh -1, Cardiac RTF inh -9, Tn6 DDE FP 0, CRFR2-BP ag 0 and CRFBP-R2 block 18.
For COc1ccc(-n2c(=O)[nH]cc(C(=O)Nc3ccc4c(c3)OCCO4)c2=O)cc1OC the results were cardiac RTF act 1, DDE Tn7 FP inh -2, Cardiac RTF inh 2, Tn6 DDE FP 2, CRFR2-BP ag 2 and CRFBP-R2 block -5.
COC(=O)c1sc2cc([N+](=O)[O-])cc(SCC(C)C)c2c1N was read as cardiac RTF act 4, DDE Tn7 FP inh 1, Cardiac RTF inh -25, Tn6 DDE FP 3, CRFR2-BP ag 55* and CRFBP-R2 block -156.
